Test results taken from article PMC5900865 (Clinical Pharmacology in Drug Development, 2017).

Key:
[1] = system: CYP2A6; details: cited from earlier work
[2] = Study 1B multiple-dose pharmacokinetics; type: in vivo, human
Method in brief: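 Men (5, 10, 20 mg) and women (5, 10 mg) were dosed orally, fed, daily for 12 days. Plasma was sampled on day 1 predose to […]. Urine came from the 5 mg cohort predose days 1–16 then in 24-h intervals, and for 10/20 mg on day 12 at 0–24 h. Analysis was by HPLC-MS/MS and noncompartmental.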

[3] = system: healthy adult men; experiment: Study 3 safety evaluation; type: in vivo, human; details: single 10 mg
[4] = system: CYP2C19; details: cited from earlier work
[5] = system: elderly adult men and women; experiment: Study 2 safety evaluation; type: in vivo, human; details: elderly population, single dose of 10 mg
Method in brief: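 Elderly Japanese adults aged 65–85 (10 men, 10 women) were randomized 4:1, double-blind, to one oral 10 mg dose or placebo. Dosing was fasted, in the morning of day 1. Participants stayed on site days 1–5 and were discharged day 6. AEs, weight, vital signs, 12-lead ECG and haematology, chemistry, coagulation and urinalysis were recorded. TEAE incidence and intensity were compared with placebo.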

[6] = system: CYP1A2; details: cited from earlier work
[7] = Study 3 food-effect pharmacokinetics; type: in vivo, human
Method in brief: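 Open-label two-period crossover in healthy men given 10 mg orally on days 1 and 15, fasted or fed. Fasted dosing followed ≥10 h fasting, with water. Fed dosing came within 10 min after a high-fat breakfast (≥900 kcal, ≥35% fat) eaten within 20 min. Plasma was sampled predose to 168 h; urine was pooled to 168 h. Log-transformed Cmax/AUC were analysed by ANOVA with 90% CI of back-transformed LS mean ratios. Tmax used Wilcoxon signed-rank.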

[8] = system: CYP2E1; details: cited from earlier work
[9] = system: CYP2B6; details: cited from earlier work
[10] = system: CYP2C9; details: cited from earlier work
[11] = system: healthy Japanese adults; experiment: Safety evaluation across all 3 studies; type: in vivo, human; details: any of the studies
[12] = Study 2 single-dose pharmacokinetics in elderly adults; type: in vivo, human; details: for AUC(0-inf) / Cmax / Tmax: human, plasma, oral, 10 mg; for T1/2 / Fe0–120, fraction excreted: single 10 mg; for T1/2: fasted; for Fe0–120, fraction excreted: urine 0 to 120 hours
Method in brief: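 Elderly men and women (65–85 y) received a single oral 10 mg dose, fasted, in the morning. Plasma vortioxetine and metabolites were assayed by HPLC-MS/MS after liquid–liquid extraction. Urine was pooled predose and at 24-h intervals to 120 h. Parameters came from noncompartmental analysis. Below-LLOQ concentrations were entered as zero in means. Tmax is median (min–max).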

[13] = Study 1A single-rising-dose pharmacokinetics; type: in vivo, human; details: for Tmax / half-life / AUC(0-inf) / Cmax: human, plasma; for CL/F / Fe0–48, cumulative excretion ratio (% of dose): fasted, men; for Fe0–48, cumulative excretion ratio (% of dose): urine 0 to 48 hours
Method in brief: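 Healthy men received single oral doses of 2.5–40 mg. The 2.5 mg cohort was redosed fed (30 min post-breakfast) on day 15 after a 14-day washout. EDTA plasma was sampled predose and 1–216 h postdose; urine was pooled at 0–6, 6–12, 12–24 and 24–48 h. Samples were stored at ≤ −20 °C, liquid–liquid extracted and assayed by HPLC-MS/MS. Parameters came from noncompartmental analysis.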

[14] = day 12, female, 5 mg daily, n = 5, mean (SD)
[15] = day 12, female, 10 mg daily, n = 6, mean (SD)
[16] = day 12, male, 5 mg daily, n = 6, mean (SD)
[17] = day 12, male, 10 mg daily, n = 6, mean (SD)
[18] = day 12, male, 20 mg daily, n = 6, mean (SD)
[19] = elderly women, n = 7, mean (SD)
[20] = single 2.5 mg, n = 5, mean (SD)

Compound: Cc1ccc(Sc2ccccc2N2CCNCC2)c(C)c1 [Vortioxetine, 1‐[2‐(2,4‐dimethylphenylsulfanyl)phenyl]piperazine]
- inhibitory or inducing effect in vitro [1]: No inhibitory or inducing effect
- time to reach steady state ([2]; 5‐ and 20‐mg doses in men and 10‐mg dose in women): approximately 12 days
- steady state of trough plasma concentrations ([2]; 10‐mg dose in men and 5‐mg dose in women): did not reach steady state even after 12 days
- clearance at 12 days ([2]; both, human, plasma, oral): 333 to 867 mL/min
- CL/F ([2]; day 1, female, 5 mg daily, fed, n = 5, mean (SD)): 22.3 (19.6) L/h
- CL/F ([2]; day 1, female, 10 mg daily, fed, n = 6, mean (SD)): 99.3 (104.7) L/h
- CL/F ([2]; day 1, male, 5 mg daily, fed, n = 6, mean (SD)): 30.6 (9.4) L/h
- CL/F ([2]; day 1, male, 10 mg daily, fed, n = 6, mean (SD)): 29.1 (12.0) L/h
- CL/F ([2]; day 1, male, 20 mg daily, fed, n = 6, mean (SD)): 50.4 (17.1) L/h
- CL/F ([2]; day 12, female, 5 mg daily, fed, n = 5, mean (SD)): 20.2 (9.5) L/h
- R(AUC), cumulative ratio of AUC values [2, 14]: 6.0 (2.0)
- R(Cmax), cumulative ratio of Cmax values [2, 14]: 5.0 (1.5)
- CL/F ([2]; day 12, female, 10 mg daily, fed, n = 6, mean (SD)): 69.9 (94.8) L/h
- R(AUC), cumulative ratio of AUC values [2, 15]: 5.3 (2.2)
- R(Cmax), cumulative ratio of Cmax values [2, 15]: 3.9 (1.5)
- CL/F ([2]; day 12, male, 5 mg daily, fed, n = 6, mean (SD)): 33.1 (10.3) L/h
- R(AUC), cumulative ratio of AUC values [2, 16]: 5.2 (1.4)
- R(Cmax), cumulative ratio of Cmax values [2, 16]: 4.4 (1.1)
- CL/F ([2]; day 12, male, 10 mg daily, fed, n = 6, mean (SD)): 23.8 (4.4) L/h
- R(AUC), cumulative ratio of AUC values [2, 17]: 6.2 (0.9)
- R(Cmax), cumulative ratio of Cmax values [2, 17]: 5.1 (0.6)
- CL/F ([2]; day 12, male, 20 mg daily, fed, n = 6, mean (SD)): 51.5 (16.6) L/h
- R(AUC), cumulative ratio of AUC values [2, 18]: 3.9 (1.0)
- R(Cmax), cumulative ratio of Cmax values [2, 18]: 3.2 (0.7)
- AUC(0-t) ([2]; female, human, plasma, oral, 5 mg, AUC0–24, day 1, female, 5 mg daily, fed, n = 5, mean (SD)): 47.1 ng·h/mL
- AUC(0-t) ([2]; female, human, plasma, oral, 5 mg, AUC0–24, day 12, female, 5 mg daily, fed, n = 5, mean (SD)): 284 ng·h/mL
- half-life ([2]; female, human, plasma, oral, 5 mg, T1/2, day 1, female, 5 mg daily, fed, n = 5, mean (SD)): 113 h
- half-life ([2]; female, human, plasma, oral, 5 mg, T1/2, day 12, female, 5 mg daily, fed, n = 5, mean (SD)): 79.8 h
- AUC(0-t) ([2]; female, human, plasma, oral, 10 mg, AUC0–24, day 1, female, 10 mg daily, fed, n = 6, mean (SD)): 53.3 ng·h/mL
- AUC(0-t) ([2]; female, human, plasma, oral, 10 mg, AUC0–24, day 12, female, 10 mg daily, fed, n = 6, mean (SD)): 295 ng·h/mL
- half-life ([2]; female, human, plasma, oral, 10 mg, T1/2, day 1, female, 10 mg daily, fed, n = 6, mean (SD)): 34.2 h
- half-life ([2]; female, human, plasma, oral, 10 mg, T1/2, day 12, female, 10 mg daily, fed, n = 6, mean (SD)): 58 h
- average time to reach steady state ([2]; given a median half‐life of 67 hours): 14 days
- half-life ([2]; human, plasma, oral, median half‐life, as given in the discussion): 67 h
- AUC(0-t) ([2]; male, human, plasma, oral, 5 mg, AUC0–24, day 1, male, 5 mg daily, fed, n = 6, mean (SD)): 31.6 ng·h/mL
- AUC(0-t) ([2]; male, human, plasma, oral, 5 mg, AUC0–24, day 12, male, 5 mg daily, fed, n = 6, mean (SD)): 163 ng·h/mL
- half-life ([2]; male, human, plasma, oral, 5 mg, T1/2, day 1, male, 5 mg daily, fed, n = 6, mean (SD)): 68 h
- half-life ([2]; male, human, plasma, oral, 5 mg, T1/2, day 12, male, 5 mg daily, fed, n = 6, mean (SD)): 58 h
- AUC(0-t) ([2]; male, human, plasma, oral, 10 mg, AUC0–24, day 1, male, 10 mg daily, fed, n = 6, mean (SD)): 71 ng·h/mL
- AUC(0-t) ([2]; male, human, plasma, oral, 10 mg, AUC0–24, day 12, male, 10 mg daily, fed, n = 6, mean (SD)): 432 ng·h/mL
- half-life ([2]; male, human, plasma, oral, 10 mg, T1/2, day 12, male, 10 mg daily, fed, n = 6, mean (SD)): 65.1 h
- AUC(0-t) ([2]; male, human, plasma, oral, 20 mg, AUC0–24, day 1, male, 20 mg daily, fed, n = 6, mean (SD)): 110 ng·h/mL
- AUC(0-t) ([2]; male, human, plasma, oral, 20 mg, AUC0–24, day 12, male, 20 mg daily, fed, n = 6, mean (SD)): 433 ng·h/mL
- half-life ([2]; male, human, plasma, oral, 20 mg, T1/2, day 1, male, 20 mg daily, fed, n = 6, mean (SD)): 44 h
- half-life ([2]; male, human, plasma, oral, 20 mg, T1/2, day 12, male, 20 mg daily, fed, n = 6, mean (SD)): 56.8 h
- Fe0–x, fraction excreted (VOR) ([2]; urine 0 to 24 hours (day 1), female, 5 mg daily, n = 5, mean (SD)): 0.00 (0.0) %
- Fe0–x, fraction excreted (VOR) ([2]; urine 0 to 24 hours (day 1), male, 5 mg daily, n = 6, mean (SD)): 0.00 (0.0) %
- Fe0–x, fraction excreted (VOR) ([2]; urine 0 to 288 hours (day 12), female, 5 mg daily, n = 5, mean (SD)): 0.0494 (0.087) %
- Fe0–x, fraction excreted (VOR) ([2]; urine 0 to 288 hours (day 12), male, 5 mg daily, n = 6, mean (SD)): 0.0072 (0.018) %
- safety profiles, fasted vs fed [3]: no significant differences in safety profiles
- inhibitory or inducing effect in vitro [4]: No inhibitory or inducing effect
- safety and tolerability [5]: safe and tolerated
- inhibitory or inducing effect in vitro [6]: No inhibitory or inducing effect
- Tmax ([7]; male, human, plasma, oral, 10 mg): 12 h
- 90%CIs for the LS mean ratios of Cmax and AUC (fed vs fasted) ([7]; single 10 mg, no‐effect boundary 90%CI, 0.8–1.25): within the no‐effect boundary
- inhibitory or inducing effect in vitro [8]: No inhibitory or inducing effect
- inhibitory or inducing effect in vitro [9]: No inhibitory or inducing effect
- inhibitory or inducing effect in vitro [10]: No inhibitory or inducing effect
- deaths or serious AEs [11]: no deaths or serious AEs leading to trial discontinuation were observed
- AUC(0-inf) ([12]; female): 305 ng·h/mL
- Cmax ([12]; female): 4.6 ng/mL
- Tmax ([12]; female): 6 h
- AUC(0-inf) ([12]; male): 378 ng·h/mL
- Cmax ([12]; male): 4.2 ng/mL
- Tmax ([12]; male): 6 h
- T1/2 ([12]; elderly men, n = 8, mean (SD)): 85.2 (29.8) h
- T1/2 [12, 19]: 63.5 (10.7) h
- Fe0–120, fraction excreted ([12]; elderly men, n = 8, mean (SD)): 0.0 (0.0) %
- Fe0–120, fraction excreted [12, 19]: 0.0 (0.0) %
- Tmax ([13]; both, po): 6 to 13 h
- half-life ([13]; male, oral): 50 to 70 h
- AUC(0-inf) ([13]; male, oral, 2.5 mg): 56.5 ng·h/mL
- Cmax ([13]; male, oral, 2.5 mg): 0.8 ng/mL
- Tmax ([13]; male, oral, 2.5 mg): 10 h
- AUC(0-inf) ([13]; male, oral, 5 mg): 188 ng·h/mL
- Cmax ([13]; male, oral, 5 mg): 1.9 ng/mL
- Tmax ([13]; male, oral, 5 mg): 10 h
- half-life ([13]; male, oral, 5 mg): 69.4 h
- AUC(0-inf) ([13]; male, oral, 10 mg): 348 ng·h/mL
- Cmax ([13]; male, oral, 10 mg): 3.5 ng/mL
- Tmax ([13]; male, oral, 10 mg): 10 h
- half-life ([13]; male, oral, 10 mg): 66 h
- AUC(0-inf) ([13]; male, oral, 20 mg): 560 ng·h/mL
- Cmax ([13]; male, oral, 20 mg): 7.7 ng/mL
- Tmax ([13]; male, oral, 20 mg): 9 h
- AUC(0-inf) ([13]; male, oral, 40 mg): 1310 ng·h/mL
- Cmax ([13]; male, oral, 40 mg): 19.4 ng/mL
- Tmax ([13]; male, oral, 40 mg): 6.3 h
- CL/F [13, 20]: 50 (20) L/h
- CL/F ([13]; single 5 mg, n = 6, mean (SD)): 29.6 (10.3) L/h
- CL/F ([13]; single 10 mg, n = 6, mean (SD)): 35.2 (19.2) L/h
- CL/F ([13]; single 20 mg, n = 6, mean (SD)): 41.4 (17.6) L/h
- CL/F ([13]; single 40 mg, n = 4, mean (SD)): 34.0 (13.1) L/h
- Fe0–48, cumulative excretion ratio (% of dose) [13, 20]: 0.0 (0.0) %
- Fe0–48, cumulative excretion ratio (% of dose) ([13]; single 5 mg, n = 6, mean (SD)): 0.0 (0.0) %
- Fe0–48, cumulative excretion ratio (% of dose) ([13]; single 10 mg, n = 6, mean (SD)): 0.007 (0.018) %
- Fe0–48, cumulative excretion ratio (% of dose) ([13]; single 20 mg, n = 6, mean (SD)): 0.023 (0.023) %
- Fe0–48, cumulative excretion ratio (% of dose) ([13]; single 40 mg, n = 4, mean (SD)): 0.034 (0.017) %
